Reference: ChEMBL document CHEMBL4190234, “Design, synthesis and anticancer activity of new monastrol analogues bearing 1,3,4-oxadiazole moiety” (Eur J Med Chem, 2017)

How the values were obtained:
Assay type in all cases: functional
786-0 = assay: Growth inhibition of human 786-0 cells at 10 uM incubated for 48 hrs by sulforhodamine B assay relative to control; conditions: 786-0, 48 h, read-out: GI
Outline: (§1)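 Single-dose screen at 10 μM final: cells in RPMI 1640, 5% FBS, 2 mM L-glutamine, plated 5,000–40,000/well, preincubated 24 h at 37°C, 5% CO2; drug 48 h; adherent cells fixed with 10% TCA, suspension cells with 16% TCA; SRB stain, absorbance 515 nm; percentage growth versus untreated control, with time-zero plates.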

CCRF-CEM = assay: Growth inhibition of human CCRF-CEM cells at 10 uM incubated for 48 hrs by sulforhodamine B assay relative to control; conditions: read-out: GI; outline: as §1
RPMI-8226 = assay: Growth inhibition of human RPMI8226 cells at 10 uM incubated for 48 hrs by sulforhodamine B assay relative to control; conditions: RPMI-8226, 48 h, read-out: GI; outline: as §1
DU-145 = assay: Growth inhibition of human DU145 cells at 10 uM incubated for 48 hrs by sulforhodamine B assay relative to control; conditions: DU-145, 48 h, read-out: GI; outline: as §1
MOLT-4 = assay: Growth inhibition of human MOLT4 cells at 10 uM incubated for 48 hrs by sulforhodamine B assay relative to control; conditions: MOLT-4, 48 h, read-out: GI; outline: as §1
HCT-116 = assay: Growth inhibition of human HCT116 cells at 10 uM incubated for 48 hrs by sulforhodamine B assay relative to control; conditions: HCT-116, 48 h, read-out: GI; outline: as §1
SK-MEL-2 = assay: Growth inhibition of human SK-MEL-2 cells at 10 uM incubated for 48 hrs by sulforhodamine B assay relative to control; conditions: SK-MEL-2, 48 h, read-out: GI
Outline: (§2)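 NCI single-dose screen: cells grown in RPMI 1640 with 5% FBS and 2 mM L-glutamine, plated at 5,000–40,000 cells/well and preincubated 24 h at 37 °C, 5% CO2. Compounds taken from DMSO stock and tested at final 10 µM for 48 h. Cells fixed with TCA, stained with 0.4% SRB, absorbance read at 515 nm. Percentage growth calculated against untreated controls; controls held DMSO at the same dilution.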

UO-31 = assay: Growth inhibition of human UO31 cells at 10 uM incubated for 48 hrs by sulforhodamine B assay relative to control; conditions: UO-31, 48 h, read-out: GI; outline: as §2
MDA-MB-468 = assay: Growth inhibition of human MDA-MB-468 cells at 10 uM incubated for 48 hrs by sulforhodamine B assay relative to control; conditions: MDA-MB-468, 48 h, read-out: GI; outline: as §1
LOX IMVI = assay: Growth inhibition of human LOXIMVI cells at 10 uM incubated for 48 hrs by sulforhodamine B assay relative to control; conditions: read-out: GI; outline: as §1
OVCAR-8 = assay: Growth inhibition of human OVCAR8 cells at 10 uM incubated for 48 hrs by sulforhodamine B assay relative to control; conditions: OVCAR-8, 48 h, read-out: GI; outline: as §1
UACC-257 = assay: Growth inhibition of human UACC257 cells at 10 uM incubated for 48 hrs by sulforhodamine B assay relative to control; conditions: UACC-257, 48 h, read-out: GI; outline: as §2
ACHN = assay: Growth inhibition of human ACHN cells at 10 uM incubated for 48 hrs by sulforhodamine B assay relative to control; conditions: read-out: GI; outline: as §1
NCI-H522 = assay: Growth inhibition of human NCI-H522 cells at 10 uM incubated for 48 hrs by sulforhodamine B assay relative to control; conditions: NCI-H522, 48 h, read-out: GI; outline: as §1
TK-10 = assay: Growth inhibition of human TK10 cells at 10 uM incubated for 48 hrs by sulforhodamine B assay relative to control; conditions: TK-10, 48 h, read-out: GI; outline: as §2
HCT-15 = assay: Growth inhibition of human HCT15 cells at 10 uM incubated for 48 hrs by sulforhodamine B assay relative to control; conditions: HCT-15, 48 h, read-out: GI; outline: as §1
CAKI-1 = assay: Growth inhibition of human Caki1 cells at 10 uM incubated for 48 hrs by sulforhodamine B assay relative to control; conditions: CAKI-1, 48 h, read-out: GI; outline: as §1
IGROV-1 = assay: Growth inhibition of human IGROV1 cells at 10 uM incubated for 48 hrs by sulforhodamine B assay relative to control; conditions: IGROV-1, 48 h, read-out: GI; outline: as §1
A549 = assay: Growth inhibition of human A549/ATCC cells at 10 uM incubated for 48 hrs by sulforhodamine B assay relative to control; conditions: A549, 48 h, read-out: GI; outline: as §1
Hs-578T = assay: Growth inhibition of human Hs 578T cells at 10 uM incubated for 48 hrs by sulforhodamine B assay relative to control; conditions: read-out: GI; outline: as §1
SNB-19 = assay: Growth inhibition of human SNB19 cells at 10 uM incubated for 48 hrs by sulforhodamine B assay relative to control; conditions: SNB-19, 48 h, read-out: GI; outline: as §2
NCI/ADR-RES = assay: Growth inhibition of human NCI/ADR-RES cells at 10 uM incubated for 48 hrs by sulforhodamine B assay relative to control; conditions: read-out: GI; outline: as §1
HT-29 = assay: Growth inhibition of human HT-29 cells at 10 uM incubated for 48 hrs by sulforhodamine B assay relative to control; conditions: HT-29, 48 h, read-out: GI; outline: as §1
MDA-MB-435 = assay: Growth inhibition of human MDA-MB-435 cells at 10 uM incubated for 48 hrs by sulforhodamine B assay relative to control; conditions: MDA-MB-435, 48 h, read-out: GI; outline: as §1
HL-60(TB) = assay: Growth inhibition of human HL-60(TB) cells at 10 uM incubated for 48 hrs by sulforhodamine B assay relative to control; conditions: HL-60, 48 h, read-out: GI
Outline: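 Single dose of 10 µM in the NCI ~60-line panel. Cells grown in RPMI 1640 with 5% FBS and 2 mM L-glutamine, plated and pre-incubated 24 h, then exposed 48 h at 37°C under 5% CO2. Suspension cells fixed with TCA (16% final) and stained with sulforhodamine B, A515 read. Reported as percent growth versus untreated control and as GI%.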

SNB-75 = assay: Growth inhibition of human SNB75 cells at 10 uM incubated for 48 hrs by sulforhodamine B assay relative to control; conditions: SNB-75, 48 h, read-out: GI; outline: as §2
SF-539 = assay: Growth inhibition of human SF539 cells at 10 uM incubated for 48 hrs by sulforhodamine B assay relative to control; conditions: SF-539, 48 h, read-out: GI; outline: as §2
SR = assay: Growth inhibition of human SR cells at 10 uM incubated for 48 hrs by sulforhodamine B assay relative to control; conditions: read-out: GI; outline: as §2

| SMILES | inhibition of growth at 10 µM (786-0) | inhibition of growth at 10 µM (CCRF-CEM) | inhibition of growth at 10 µM (RPMI-8226) | inhibition of growth at 10 µM (DU-145) | inhibition of growth at 10 µM (MOLT-4) | inhibition of growth at 10 µM (HCT-116) | inhibition of growth at 10 µM (SK-MEL-2) | inhibition of growth at 10 µM (UO-31) | inhibition of growth at 10 µM (MDA-MB-468) | inhibition of growth at 10 µM (LOX IMVI) | inhibition of growth at 10 µM (OVCAR-8) | inhibition of growth at 10 µM (UACC-257) | inhibition of growth at 10 µM (ACHN) | inhibition of growth at 10 µM (NCI-H522) | inhibition of growth at 10 µM (TK-10) | inhibition of growth at 10 µM (HCT-15) | inhibition of growth at 10 µM (CAKI-1) | inhibition of growth at 10 µM (IGROV-1) | inhibition of growth at 10 µM (A549) | inhibition of growth at 10 µM (Hs-578T) | also measured |
| --- | --- | --- | --- | --- | --- | --- | --- | --- | --- | --- | --- | --- | --- | --- | --- | --- | --- | --- | --- | --- | --- |
| CC(=O)C1=C(C)NC(SCc2nnc(-c3ccc(Cl)cc3)o2)=NC1c1ccc(Cl)cc1 (configuration not stated) | 12.6% | 20.9% | 32.9% | < 10% | 24.4% | 25.8% | < 10% | 43.6% | 10.8% | < 10% | 14.5% | < 10% | 13.5% | 20.9% | 13.1% | 11% | 21.1% | 23.4% | 21.4% | < 10% | inhibition of growth at 10 µM (SNB-19): 16.6%; inhibition of growth at 10 µM (NCI/ADR-RES): < 10%; inhibition of growth at 10 µM (HT-29): < 10%; inhibition of growth at 10 µM (MDA-MB-435): < 10%; inhibition of growth at 10 µM (HL-60(TB)): 40.3%; inhibition of growth at 10 µM (SNB-75): 28.1%; inhibition of growth at 10 µM (SF-539): < 10%; inhibition of growth at 10 µM (SR): 37.8% |
| CCOC(=O)C1=C(C)NC(SCc2nnc(-c3ccc(C)cc3)o2)=NC1c1ccc(F)cc1 (configuration not stated) | 20.2% | 14.1% | 27.2% | < 10% | 21.6% | 18.6% | < 10% | < 10% | 18.1% | < 10% | 17.8% | < 10% | 19% | 22.4% | 28.4% | 11.3% | 24.7% | 13.9% | 17.3% | < 10% | inhibition of growth at 10 µM (SNB-19): 10.1%; inhibition of growth at 10 µM (NCI/ADR-RES): < 10%; inhibition of growth at 10 µM (HT-29): 12.4%; inhibition of growth at 10 µM (MDA-MB-435): < 10%; inhibition of growth at 10 µM (HL-60(TB)): 25.2%; inhibition of growth at 10 µM (SNB-75): 13.8%; inhibition of growth at 10 µM (SF-539): < 10%; inhibition of growth at 10 µM (SR): 26.5% |
| COc1ccc(-c2nnc(CSC3=NC(c4ccc(F)cc4)C(C(C)=O)=C(C)N3)o2)cc1 (configuration not stated) | < 10% | 15.7% | 14% | < 10% | 10.9% | < 10% | < 10% | 29.7% | < 10% | < 10% | < 10% | < 10% | < 10% | 18% | < 10% | < 10% | 29.9% | < 10% | 15.6% | < 10% | inhibition of growth at 10 µM (SNB-19): 13.4%; inhibition of growth at 10 µM (NCI/ADR-RES): < 10%; inhibition of growth at 10 µM (HT-29): < 10%; inhibition of growth at 10 µM (MDA-MB-435): < 10%; inhibition of growth at 10 µM (HL-60(TB)): 15.2%; inhibition of growth at 10 µM (SNB-75): 17.3%; inhibition of growth at 10 µM (SF-539): < 10%; inhibition of growth at 10 µM (SR): 13.3% |
| CC(=O)C1=C(C)NC(SCc2nnc(-c3ccc(Cl)cc3)o2)=NC1c1ccc(F)cc1 (configuration not stated) | 16.4% | < 10% | 13.8% | < 10% | < 10% | 13.1% | < 10% | 26.1% | 11.3% | < 10% | < 10% | < 10% | < 10% | 15.6% | 14.6% | < 10% | 16.9% | 15.4% | < 10% | < 10% | inhibition of growth at 10 µM (SNB-19): < 10%; inhibition of growth at 10 µM (NCI/ADR-RES): < 10%; inhibition of growth at 10 µM (HT-29): < 10%; inhibition of growth at 10 µM (MDA-MB-435): < 10%; inhibition of growth at 10 µM (HL-60(TB)): 11.5%; inhibition of growth at 10 µM (SNB-75): 16.8%; inhibition of growth at 10 µM (SF-539): < 10%; inhibition of growth at 10 µM (SR): 19.1% |
